According to the EternaBench riboswitch data:

System: MS2 coat protein
Experiment: apparent Kd, MS2 coat protein; higher = weaker binding; RNA-MaP array; FMN 200 µM where present
Method in brief: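 Green signal was scaled to red-channel RNA signal and control-cluster median Fmax, and the apparent Kd was taken as the median of filtered per-cluster binding-curve fits. The binding series used SNAP-549-labelled MS2 coat protein from 0.7 or 1.5 nM, doubling to 3 µM, on designs transcribed by stalled E. coli RNA polymerase on Illumina sequencing-chip clusters. Each series ran without and then with constant ligand in 100 mM Tris-HCl pH 7.5, 80 mM KCl, 4 mM MgCl2, BSA, DTT, yeast tRNA and Tween-20.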

[1] = designed as: OFF switch for flavin mononucleotide, no ligand
[2] = ligand present: flavin mononucleotide, designed as: OFF switch for flavin mononucleotide
[3] = designed as: ON switch for flavin mononucleotide, no ligand
[4] = ligand present: flavin mononucleotide, designed as: ON switch for flavin mononucleotide

Sequence | apparent Kd [1] [nM] | apparent Kd [2] [nM] | apparent Kd [3] [nM] | apparent Kd [4] [nM]
AGCGUGUAAGGAUAUACGUCGGAUAGCGAAUACUGUCCCUAGUAGAAGGUACAUGAGGAUCACCCAUGUGUCCA | 23.9 | 51.8 |  | 
AAAAAGUGAGGAUAUCGAAAAAAAAAAAAAAAAAAAAAAAACGAGAAGGCACAUGAGGAUCACCCAUGUAAAAA | 35.8 | 44.9 |  | 
UAAUCUCAGAUAGGAUAUAUAGGAUGAUUUAAGACUGAACAUGAGGAUCACCCAUGUGAUUAUCUGUAGAAGGAUCAAUUACCC |  |  | 392 | 351
AAUGGCCAAGGAUAUGAGACCUAAAACAUGAGGAUCACCCAUGUGGACUCAGCCGCGUGGUCAGAAGGUGGAACCA | 13.8 | 14.8 |  | 
GGUUGUCAUAGUCAUCCUUUCCGUACAUGAGGAUCACCCAUGUAGGAUAUGCUACUCUCGGUGUGGCAGAAGGGCGUGUGUCUU | 18.2 | 18.8 |  | 
GCCGGGUAGGCAGGAUAUCCUCGCGCAAACACAUGAGGAUCACCCAUGUACACAAAACGUGAUAUGGAGAAGGGCCGACCCGCA |  |  | 26.6 | 5.28
GCUAUCGGGUGAGGAUAUAUGGUUGUGAUUAAAAUAGAAGGCAUCUCAGAAGACAUGAGGAUCACCCAUGUAGUUAAGAUGGCA |  |  | 63.4 | 46.8
GGAUGACAAAGUCAUCCUCAACGGACAUGAGGAUCACCCAUGUAGGAUAUGCUACUCAAAGAGUAGCAGAAGGACAUGUGUCUU | 37.3 | 241 |  | 
UGAUACAUGAGGAUCUCCCAUGACAUGAGGAUCACCCAUGUGCAGGAUAUACGUGUUAUAAUAUAGUAGAAGGGCAGUCUAUGU | 133 | 199 |  | 
ACGCUUUGGGAGAAGGUACGUUAAAUUUUUUCCACAUGAGGAUCACCCAUGUAAGGAUAUCCCAUCGUUAAAUAGGCUACAGCA | 8.92 | 8.85 |  | 
CCUUUGAAGAUCCAAAAUUUCAACAUGAGGAUCACCCAUGUGCAGGAUAUCGUGCCAGUGAUGUACGAGAAGGGCAGACUCUGC | 176 | 177 |  | 
CUAUUUAGUGCCUCAUUUACAUGAGGAUCACCCAUGUUAACUUAGGAUAUAUUUAUAUUGUUAGAGUAGAAGGAAGUACAUUUU | 237 | 208 |  | 
AACACGUGAGGAUAUACAUGAGGAUCACCCAUGUUGGUACAAUCCUGUCCGACUAUCCGUAGAAGGCAUUGACU | 38.7 |  |  | 
AAGUACCGGUGAGGAUAUUUUUAAUAGAACUUUAUGAUAUACAUGAGGAUCACCCAUGUUACUUUAAAGAAGGCAUCGGAUAAA | 18.3 | 14.6 |  | 
UGGUACUAGGGAGGAUAUGGGAAGAUACAUGAGGAUCACCCAUGUUUAAGAAUGCCGAGAGGCAACUAGAAGGCUCUAGUACCU |  |  | 416 | 18.4
AGCUGUGGCCGAGGAUAUCUGUUCCAUAAAACCGAAAUAUAAUCGGACAUGAGGAUCACCCAUGUAGAGAAGGCGGUCUCAGCA | 23.9 | 26.4 |  | 
UGCAUGCUAGGAUAUACGGGACAUUAGGGUUCGUCGUGUGGACAUGAGGAUCACCCAUGUAGAAGGAGCGUGCU | 90 | 345 |  | 
GCCAUGCUGGUGACGGAUAACACAUGAGGAUCACCCAUGUACAGAAGGCGGAAUUAGCGUAGGACCGAGGAUAUGUGCGUGAGG | 30.8 | 42.3 |  | 
CCGGAAACGGGUAGCUGACAUGAGGAUCACCCAUGUGAAUCACAGGAUAUGGAUCCUAAUUGGAUCCAGAAGGGUGUCAGCUAC |  |  | 1020 | 125
UUGAUGUCAUCAGGAUAUAGUAUUUAAGACAUAUCUUCUUUCAAACAUGAGGAUCACCCAUGUCGCUAGAAGGGAUGAUUGAUU | 17.3 | 15.3 |  | 
AUUUUUUGUCAUGUACAUGAUGAACAUGAGGAUCACCCAUGUAGAAGGAAUUUUUUUAAGUUUAGUUAGGAUAUACAUAUAUUU | 16.6 | 10.8 |  | 
GCAAUAGCAUGAGGAUAUGCUGGAGUUUAGACAGUAGAAGGCAUGUCAUAAGACAUGAGGAUCACCCAUGUAAUUACAAUAGCA |  |  | 45.9 | 22.1
AGUGUCAUCGAGAAGGCCUUAACAUGAGGAUCACCCAUGUUGUAAUAUGGGAGGAUAUCGAUGAUACAGCUACGUUUCGUAGCA |  |  | 10.1 | 5.71
UUUAAGUGAGGAUAUACGAAUAGUAAGUAAGUAUUACAGACGUAGAAGGCACAUGAGGAUCACCCAUGUAAAUA | 30.1 | 28.2 |  | 
CUUUUAUUGGUCCAUUUUUUCAACAUGAGGAUCACCCAUGUGCAGGAUAUCGUGAUUAUUAUCAACGAGAAGGGCAGAUUCACG | 29 | 73.6 |  | 
CCAGCGUAUGUGAGGAUAUGCUGGUCCUUGGAUCAGCAGAAGGCACAUGAGGAUCACCCAUGUAGAGACGUUGG | 27 | 29.8 |  | 
UUAAUUAAUUAAGCGCAAGAUCACAUGAGGAUCACCCAUGUAUAGGAUAUCAGCUCGAUUAGAGCUGAGAAGGAUACAUAGCGC | 203 | 568 |  | 
CAAGUACCAGAGGAUAUGGCGGUGCACUCCGUGCCAGAAGGUUGGACAUGAGGAUCACCCAUGUGCGAUUAGCU | 26 | 27.1 |  | 

Sequence | apparent Kd [1] [nM] | apparent Kd [2] [nM] | apparent Kd [3] [nM] | apparent Kd [4] [nM]
AGAUUUGUACAUGAGGAUCACCCAUGUUAAUAGGUGGUUGUCAGAAGGCAUUAAUAGAGAUUUAAUGAGGAUAUGAAUUAACAA |  |  | 903 | 593
GAAUAAUUGAUCCAAUUUAUCUACAUGAGGAUCACCCAUGUGCAGGAUAUCGUAAUAUUUAAUUACGAGAAGGGCAAGAACGGU | 281 | 425 |  | 
AUUAUGUUAGGAUAUGCUUAUGGUGGAUAAUCAGAUAUGAUGCAGAAGGGACAUGAGGAUCACCCAUGUACUGU | 20.8 | 23.6 |  | 
AGAUUCAUGGCCCGUUCGGGCCCACAUGAGGAUCACCCAUGUGAGGAUAUGAUGUACCUGAUUCAUCAGAAGGCGCAUGCGAAA | 7.32 | 20.5 |  | 
AACUGACAUGAGGAUCACCCAUGUCAGGAUAUGCUUCAUAAAAUAAAAAUAAAAUGAUGCAGAAGGGACAUGGA | 27.1 | 39.6 |  | 
GGGUACAUCGGAGGAUAUCAUGUAUAUACAUGAGGAUCACCCAUGUCGAUGGAGACAUCGGAGAUUGAGAAGGCCGAUGUACCG |  |  | 826 | 31.5
GGACGUCACAUAUACAUGAGGAUCACCCAUGUCAAAAGACAUGAGGAUAUGGAUCCUAAUUGGAUCCAGAAGGCAUGGACGUCC |  |  | 832 | 51.9
UGAUAGGACAGAGGAUAUACGGCUAGGAGAUACUAGCUACUAUUCCUCACAUGAGGAUCACCCAUGUAGAAGGCUGUCCUAUCU | 16.9 | 148 |  | 
CACGGAUAGUAGAAGGGUGACAUGAGGAUCACCCAUGUACUUAUUUAUUUAUUACUAUUUGAUACACAGGAUAUACUAUCCGUG |  |  | 956 | 279
GGUGCACGCACAGGAUAUCCGGCGGAGCUCGUCGGAGAAGGGUGACAUGAGGAUCACCCAUGUACGUGCAGCCAAGUUUGAGAG |  |  | 66.9 | 39.3
UAGAUGGGAGGAUAUGCGUAGAUGCGGAUUCGUGUGGUGCUACAUGAGGAUCACCCAUGUAGAAGGCCCGUCUU | 14.4 | 22 |  | 
AUUUUAUAAUAGAAGGUAGACUUCAUGAGGAUCACCCAUGUGUUGGUACUAAGGAUAUGUAAUAACAUGAGGAUCACCCAUGUC |  |  | 53.3 | 51.7
CUCGUGUAAGGAUAUAUUGCAAUGACGAAAUUUGCCCUGAGAUAGAAGGUACAUGAGGAUCACCCAUGUGUCGG | 45.5 | 92.2 |  | 
GAUCAACAUGAGGAUCACCCAUGUGAGGAUAUGAUACUAUGUACUUCGGUACAUAGUAUCAGAAGGCAUUAGGA | 51.8 | 39.6 |  | 
CCAGCGCGUGUGAGGAUAUGCUGGUCCUUGGAUCAGCAGAAGGCACAUGAGGAUCACCCAUGUGAGUGCGUUGG | 15.7 | 47.2 |  | 
CAGCACUGUCGAGAGGAUAUGCGGUGAUGGACAUGAGGAUCACCCAUGUUAGCGACAGCAUCACGGCAGAAGGCUCUACUGCUGC |  |  | 13.2 | 12.2
AAAGGAGGGAGGACCGUACAUGAGGAUCACCCAUGUAUAUCACAGGAUAUAGCAUGUUUAGGCAUCUAGAAGGGUGAUCGGUCA |  |  | 186 | 37.7
UUGGACGUCGUAGUAUAUGUAGGAUAUUCCUACAUGAGGAUCACCCAUGUUGACAUGGAAGAAGGACAGAAGGACGAUGUCCAU |  |  | 144 | 6.12
GGCACCAUCACAGGAUAUGCUUUCCUUUGGGAAGCAGAAGGGUGUAACAUGAGGAUCACCCAUGUGGUGCCAGGGCGUGAGCCC |  |  | 164 | 14
CUCUUGAGUCAGGAUAUCGUGAGGCUAAUAAUACGAGAAGGGACAACAUGAGGAUCACCCAUGUGGUCGAAGAG | 32.9 | 78.3 |  | 
AAAUUUAACGAAGGAUAUGCUUACAUGAGGAUCACCCAUGUGUGCCUUGUGUUGCUGAUUAGGUUGCAGAAGGUCGUAUACAUA | 124 | 684 |  | 
UGUGUGUGGCAGGAUAUGCAGGUAAUAAGACGGGUAGAAGGGUCUACAUGAGGAUCACCCAUGUGGCCGGUUGG | 16.1 | 18.2 |  | 
AAAUCGAGUGUAGGAUAUGCACAGUUUGACCGUGCAGAAGGACACAUGAGGAUCACCCAUGUUAGCUCAUGGGCGGUGACUUAG | 92.2 | 82.2 |  | 
AUUGAUGUUGAGGAUAUGCUUUUAUUUAUAAUAGCAGAAGGCGAUACAUGAGGAUCACCCAUGUUCAUGGUUUU | 24.9 | 33.6 |  | 
GCCUUAUCCGUCAGGAUAUACAUUUUUUUUUUGUUGUAGAAGGGACAUGAGGAUCACCCAUGUACAUUACAUUG | 25.8 | 28.9 |  | 
UACAUCACGUAAGGAUAUACACGGGUUUCAAGAGUAGAAGGUACAAACAUGAGGAUCACCCAUGUAGACAUGGUUAAUAUUGUA |  |  | 54.3 | 40.6
UGGUACUAGGGAGGAUAUGGGAAGAUACAUGAGGAUCACCCAUGUUUAAGAAUGCCGAGAGGCAACUAGAAGGCCCUAGUACCG |  |  | 475 | 21.9
